Experiment: CO release kinetics by increase of fluorescence intensity in DMSO/PBS
Assay type: physicochemical
Settings: fluorescence increase (450 nm); 100 μM; DMSO/PBS (pH = 7.4) 4:1, 37 °C
In short: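 Test compounds of scaffolds I and II were dissolved in DMSO/PBS (pH 7.4, 4:1) at 100 μM final and held at 37 °C. CO release was tracked as the rise in fluorescence intensity at 450 nm, read at successive time points. Each experiment was repeated three times independently.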

## C#CC(C)(C)NC(=O)C1=C2C(=C(c3ccccc3)C1=O)c1cccc3cccc2c13 [BW-CO-111]
  k, CO release rate: 3.31 ± 0.28 h⁻¹
  t1/2, half-life for CO release: ~12 min

— publication PMC5679012 (Chemistry (Weinheim an der Bergstrasse, Germany), 2017)
